# Experiments:
# [1] = test system: AGS; assay: Cytotoxicity against human AGS cells assessed as reduction in cell viability measured after 72 hrs by CCK8 assay; assay type: functional, cell-based
# How it was run: (§1)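 MGC803 or AGS cells (RPMI 1640, 10% FBS, 5% CO₂, 37 °C) plated at 3 × 10³ per well overnight, then exposed to 0.1–10 μM for 72 h. Viability was read by CCK8 absorbance at 450 nm, and IC₅₀ was calculated from the concentration series.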
# [2] = test system: MGC-803; assay: Cytotoxicity against human MGC803 cells assessed as reduction in cell viability measured after 72 hrs by CCK8 assay; assay type: functional, cell-based; conditions: MGC-803, 72 h; how it was run: as §1
# [3] = test system: MGC-803; assay: Induction of apoptosis in human MGC803 cells assessed as viable cells at 1 uM measured after 48 hrs FITC-A/PE-A staining based flow cytometry (reference value: 94.89 to 96.41%); assay type: functional; conditions: MGC-803, 48 h, read-out: Activity
# [4] = test system: AGS; assay: Induction of apoptosis in human AGS cells assessed as viable cells at 5 uM measured after 48 hrs FITC-A/PE-A staining based flow cytometry (reference value: 92.05 to 93.85%); assay type: functional; conditions: read-out: Activity
# [5] = test system: MGC-803; assay: Induction of apoptosis in human MGC803 cells assessed as necrotic cells at 0.2 uM measured after 48 hrs FITC-A/PE-A staining based flow cytometry (reference value: 0.9 to 2.18%); assay type: functional
# [6] = test system: MGC-803; assay: Cell cycle arrest in human MGC803 cells assessed as accumulation at S-phase at 1 uM measured after 24 hrs by propidium iodide staining based flow cytometry (reference value: 33%); assay type: functional
# [7] = test system: MGC-803; assay: Cell cycle arrest in human MGC803 cells assessed as accumulation at G2/M-phase at 0.2 uM measured after 24 hrs by propidium iodide staining based flow cytometry (reference value: 22%); assay type: functional
# [8] = test system: MGC-803; assay: Induction of apoptosis in human MGC803 cells assessed as viable cells at 0.2 uM measured after 48 hrs FITC-A/PE-A staining based flow cytometry (reference value: 94.89 to 96.41%); assay type: functional; conditions: MGC-803, 48 h, read-out: Activity
# [9] = test system: MGC-803; assay: Induction of apoptosis in human MGC803 cells assessed as late apoptotic cells at 5 uM measured after 48 hrs FITC-A/PE-A staining based flow cytometry (reference value: 0.67 to 0.82%); assay type: functional
# [10] = test system: MGC-803; assay: Induction of apoptosis in human MGC803 cells assessed as viable cells at 0.5 uM measured after 48 hrs FITC-A/PE-A staining based flow cytometry (reference value: 94.89 to 96.41%); assay type: functional; conditions: MGC-803, 48 h, read-out: Activity
# [11] = test system: MGC-803; assay: Induction of apoptosis in human MGC803 cells assessed as late apoptotic cells at 1 uM measured after 48 hrs FITC-A/PE-A staining based flow cytometry (reference value: 0.67 to 0.82%); assay type: functional
# [12] = test system: AGS; assay: Induction of apoptosis in human AGS cells measured after 48 hrs FITC-A/PE-A staining based flow cytometry; assay type: functional, cell-based
# [13] = test system: MGC-803; assay: Cell cycle arrest in human MGC803 cells assessed as accumulation at S-phase at 0.5 uM measured after 24 hrs by propidium iodide staining based flow cytometry (reference value: 33%); assay type: functional
# [14] = test system: MGC-803; assay: Induction of apoptosis in human MGC803 cells assessed as early apoptotic cells at 0.2 uM measured after 48 hrs FITC-A/PE-A staining based flow cytometry (reference value: 0.59 to 3.54%); assay type: functional
# [15] = test system: AGS; assay: Induction of apoptosis in human AGS cells assessed as late apoptotic cells at 1 uM measured after 48 hrs FITC-A/PE-A staining based flow cytometry (reference value: 1.89 to 3.49%); assay type: functional
# [16] = test system: MGC-803; assay: Cell cycle arrest in human MGC803 cells assessed as accumulation at G1-phase at 0.5 uM measured after 24 hrs by propidium iodide staining based flow cytometry (reference value: 45%); assay type: functional
# [17] = test system: AGS; assay: Induction of apoptosis in human AGS cells assessed as necrotic cells at 1 uM measured after 48 hrs FITC-A/PE-A staining based flow cytometry (reference value: 1.35 to 2.69%); assay type: functional
# [18] = test system: AGS; assay: Induction of apoptosis in human AGS cells assessed as early apoptotic cells at 0.5 uM measured after 48 hrs FITC-A/PE-A staining based flow cytometry (reference value: 1.77 to 2.91%); assay type: functional
# [19] = test system: MGC-803; assay: Cell cycle arrest in human MGC803 cells assessed as accumulation at G1-phase at 1 uM measured after 24 hrs by propidium iodide staining based flow cytometry (reference value: 45%); assay type: functional
# [20] = test system: MGC-803; assay: Induction of apoptosis in human MGC803 cells assessed as early apoptotic cells at 1 uM measured after 48 hrs FITC-A/PE-A staining based flow cytometry (reference value: 0.59 to 3.54%); assay type: functional
# [21] = test system: AGS; assay: Induction of apoptosis in human AGS cells assessed as viable cells at 0.2 uM measured after 48 hrs FITC-A/PE-A staining based flow cytometry (reference value: 92.05 to 93.85%); assay type: functional; conditions: read-out: Activity
# [22] = test system: AGS; assay: Induction of apoptosis in human AGS cells assessed as viable cells at 1 uM measured after 48 hrs FITC-A/PE-A staining based flow cytometry (reference value: 92.05 to 93.85%); assay type: functional; conditions: read-out: Activity
# [23] = test system: MGC-803; assay: Induction of apoptosis in human MGC803 cells assessed as late apoptotic cells at 0.5 uM measured after 48 hrs FITC-A/PE-A staining based flow cytometry (reference value: 0.9 to 2.18%); assay type: functional
# [24] = test system: MGC-803; assay: Induction of apoptosis in human MGC803 cells assessed as early apoptotic cells at 5 uM measured after 48 hrs FITC-A/PE-A staining based flow cytometry (reference value: 0.59 to 3.54%); assay type: functional
# [25] = test system: AGS; assay: Induction of apoptosis in human AGS cells assessed as early apoptotic cells at 5 uM measured after 48 hrs FITC-A/PE-A staining based flow cytometry (reference value: 1.77 to 2.91%); assay type: functional
# [26] = test system: MGC-803; assay: Cell cycle arrest in human MGC803 cells assessed as accumulation at G2/M-phase at 0.5 uM measured after 24 hrs by propidium iodide staining based flow cytometry (reference value: 22%); assay type: functional
# [27] = test system: AGS; assay: Induction of apoptosis in human AGS cells assessed as viable cells at 0.5 uM measured after 48 hrs FITC-A/PE-A staining based flow cytometry (reference value: 92.05 to 93.85%); assay type: functional; conditions: read-out: Activity
# [28] = test system: MGC-803; assay: Induction of apoptosis in human MGC803 cells assessed as early apoptotic cells at 0.5 uM measured after 48 hrs FITC-A/PE-A staining based flow cytometry (reference value: 0.59 to 3.54%); assay type: functional
# [29] = test system: AGS; assay: Induction of apoptosis in human AGS cells assessed as late apoptotic cells at 5 uM measured after 48 hrs FITC-A/PE-A staining based flow cytometry (reference value: 1.89 to 3.49%); assay type: functional
# [30] = test system: AGS; assay: Induction of apoptosis in human AGS cells assessed as necrotic cells at 0.2 uM measured after 48 hrs FITC-A/PE-A staining based flow cytometry (reference value: 1.35 to 2.69%); assay type: functional
# [31] = test system: AGS; assay: Induction of apoptosis in human AGS cells assessed as late apoptotic cells at 0.2 uM measured after 48 hrs FITC-A/PE-A staining based flow cytometry (reference value: 1.89 to 3.49%); assay type: functional
# [32] = test system: MGC-803; assay: Cell cycle arrest in human MGC803 cells assessed as accumulation at G2/M-phase at 1 uM measured after 24 hrs by propidium iodide staining based flow cytometry (reference value: 22%); assay type: functional
# [33] = test system: MGC-803; assay: Induction of apoptosis in human MGC803 cells assessed as late apoptotic cells at 0.2 uM measured after 48 hrs FITC-A/PE-A staining based flow cytometry (reference value: 0.9 to 2.18%); assay type: functional
# [34] = test system: MGC-803; assay: Cell cycle arrest in human MGC803 cells assessed as increase in accumulation at G1-phase measured after 24 hrs by propidium iodide staining based flow cytometry; assay type: functional
# [35] = test system: AGS; assay: Induction of apoptosis in human AGS cells assessed as late apoptotic cells at 0.5 uM measured after 48 hrs FITC-A/PE-A staining based flow cytometry (reference value: 1.89 to 3.49%); assay type: functional
# [36] = test system: MGC-803; assay: Induction of apoptosis in human MGC803 cells assessed as viable cells at 5 uM measured after 48 hrs FITC-A/PE-A staining based flow cytometry (reference value: 94.89 to 96.41%); assay type: functional; conditions: MGC-803, 48 h, read-out: Activity
# [37] = test system: AGS; assay: Induction of apoptosis in human AGS cells assessed as early apoptotic cells at 0.2 uM measured after 48 hrs FITC-A/PE-A staining based flow cytometry (reference value: 1.77 to 2.91%); assay type: functional
# [38] = test system: AGS; assay: Induction of apoptosis in human AGS cells assessed as necrotic cells at 5 uM measured after 48 hrs FITC-A/PE-A staining based flow cytometry (reference value: 1.35 to 2.69%); assay type: functional
# [39] = test system: MGC-803; assay: Induction of apoptosis in human MGC803 cells assessed as necrotic cells at 0.5 uM measured after 48 hrs FITC-A/PE-A staining based flow cytometry (reference value: 0.9 to 2.18%); assay type: functional
# [40] = test system: MGC-803; assay: Induction of apoptosis in human MGC803 cells assessed as necrotic cells at 1 uM measured after 48 hrs FITC-A/PE-A staining based flow cytometry (reference value: 0.9 to 2.18%); assay type: functional
# [41] = test system: AGS; assay: Induction of apoptosis in human AGS cells assessed as early apoptotic cells at 1 uM measured after 48 hrs FITC-A/PE-A staining based flow cytometry (reference value: 1.77 to 2.91%); assay type: functional
# [42] = test system: MGC-803; assay: Cell cycle arrest in human MGC803 cells assessed as accumulation at G1-phase at 0.2 uM measured after 24 hrs by propidium iodide staining based flow cytometry (reference value: 45%); assay type: functional
# [43] = test system: MGC-803; assay: Cell cycle arrest in human MGC803 cells assessed as accumulation at S-phase at 0.2 uM measured after 24 hrs by propidium iodide staining based flow cytometry (reference value: 33%); assay type: functional
# [44] = test system: MGC-803; assay: Induction of apoptosis in human MGC803 cells assessed as necrotic cells at 5 uM measured after 48 hrs FITC-A/PE-A staining based flow cytometry (reference value: 0.9 to 2.18%); assay type: functional
# [45] = test system: AGS; assay: Induction of apoptosis in human AGS cells assessed as necrotic cells at 0.5 uM measured after 48 hrs FITC-A/PE-A staining based flow cytometry (reference value: 1.35 to 2.69%); assay type: functional
# [46] = test system: MGC-803; assay: Induction of apoptosis in human MGC803 cells measured after 48 hrs FITC-A/PE-A staining based flow cytometry; assay type: functional, cell-based
compound,measurement,setting,value
CCC(=O)C1=C2C3=CN(CC=C(C)C)C(/C=C/[C@@H](C)CC)=CC3=C(Cl)C(=O)[C@@]2(C)OC1=O,IC50,[1],> 10000 nM
same,IC50,[2],5800 nM
C/C=C(\C)C(=O)C1=C2C3=CN(CC=C(C)C)C(/C=C/[C@@H](C)CC)=CC3=C(Cl)C(=O)[C@@]2(C)OC1=O,IC50,[1],2000 nM
same,IC50,[2],6800 nM
CC[C@H](C)/C=C/C1=CC2=C(Cl)C(=O)[C@@]3(C)OC(=O)C(C(=O)[C@@H](C)[C@@H](C)O)=C3C2=CN1C/C=C(\C)CCC=C(C)C,viability at 1 µM,[3],71.7%
same,viability at 5 µM,[4],8.93%
same,Activity,[5],4.06%
same,Activity,[6],32%
same,Activity,[7],23%
same,viability at 0.2 µM,[8],90.7%
same,IC50,[1],620 nM
same,Activity,[9],68.63%
same,viability at 0.5 µM,[10],91.3%
same,Activity,[11],18.17%
same,Activity,[12],Dose-dependent effect
same,Activity,[13],28%
same,Activity,[14],2.96%
same,Activity,[15],35.16%
same,Activity,[16],48%
same,Activity,[17],3.36%
same,Activity,[18],5.89%
same,Activity,[19],58%
same,Activity,[20],4.16%
same,viability at 0.2 µM,[21],93.2%
same,viability at 1 µM,[22],45%
same,Activity,[23],2.85%
same,Activity,[24],6.2%
same,Activity,[25],1.86%
same,Activity,[26],24%
same,viability at 0.5 µM,[27],88.2%
same,Activity,[28],2.65%
same,Activity,[29],86.77%
same,Activity,[30],1.37%
same,Activity,[31],2.69%
same,Activity,[32],9.4%
same,Activity,[33],2.23%
same,Activity,[34],Dose-dependent effect
same,Activity,[35],3.01%
same,viability at 5 µM,[36],20.1%
same,IC50,[2],460 nM
same,Activity,[37],2.78%
same,Activity,[38],2.44%
same,Activity,[39],3.23%
same,Activity,[40],6.01%
same,Activity,[41],16.5%
same,Activity,[42],48%
same,Activity,[43],30%
same,Activity,[44],5.03%
same,Activity,[45],2.85%
same,Activity,[46],Dose-dependent effect
CC[C@H](C)/C=C/C1=CC2=C(Cl)C(=O)[C@@]3(C)OC(=O)C(C(=O)[C@@H](C)[C@@H](C)O)=C3C2=CO1 [CHAETOVIRIDIN A],IC50,[1],> 10000 nM
same,IC50,[2],> 10000 nM
C/C=C(\C)C(=O)C1=C2C3=CN(C/C=C(\C)CCC=C(C)C)C(/C=C/[C@@H](C)CC)=CC3=C(Cl)C(=O)[C@@]2(C)OC1=O,IC50,[1],120 nM
same,IC50,[2],720 nM
